In brackets after ≈: the same amount, converted by molar mass. Activity calls are given as the source filed them. No cut-off for these calls is given here.
Assays:
[1] = test system: Klebsiella pneumoniae; test: Antibacterial activity against Klebsiella pneumoniae ATCC 13883 after 24 hrs using p-iodonitrotetrazolium violet dye; type: functional; conditions: ATCC 13883, 24 h
Method in brief: (§1)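 Broth microdilution MIC. Compounds reconstituted in acetone at a 5 mg/mL starting concentration, then serially doubling-diluted in sterile distilled water. Inoculum approx. 1 × 10^6 CFU/mL. Plates sealed and incubated at 37 °C for 24 h. Growth read after adding p-iodonitrotetrazolium violet (0.4 mg/mL); purple-pink means growth. MIC taken as lowest concentration with no growth. Ciprofloxacin positive control (0.01 mg/mL); acetone solvent and culture controls.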

[2] = test system: Escherichia coli; test: Antibacterial activity against Escherichia coli ATCC 8739 after 24 hrs using p-iodonitrotetrazolium violet dye; type: functional; conditions: ATCC 8739, 24 h; method in brief: as §1
[3] = test system: Enterococcus faecalis; test: Antibacterial activity against Enterococcus faecalis ATCC 29212 after 24 hrs using p-iodonitrotetrazolium violet dye; type: functional; conditions: ATCC 29212, 24 h; method in brief: as §1
[4] = test system: Staphylococcus aureus; test: Antibacterial activity against Staphylococcus aureus ATCC 25923 after 24 hrs using p-iodonitrotetrazolium violet dye; type: functional; conditions: ATCC 25923, 24 h; method in brief: as §1
[5] = species: Homo sapiens; test: Modulation of alpha1beta2gamma2S GABAA receptor (unknown origin) expressed in xenopus oocytes assessed as potentiation of GABA-induced chloride current by two-electrode voltage clamp method; type: cell-based

| MIC [1] [µg/mL] | MIC [2] [µg/mL] | MIC [3] [µg/mL] | MIC [4] [µg/mL] | Activity [5] | SMILES |
| --- | --- | --- | --- | --- | --- |
| 62.5 (≈ 164 µM) | 125 (≈ 328 µM) | 62.5 (≈ 164 µM) | 125 (≈ 328 µM) | inactive | CC(=O)O[C@@H]1CC[C@@]2(C)[C@@H](CC[C@H](C)[C@]23CC[C@](C)(CC(=O)O)O3)C1(C)C |
| 625 (≈ 1950 µM) | 125 (≈ 390 µM) | 62.5 (≈ 195 µM) | 62.5 (≈ 195 µM) | inactive | C/C(=C\C(=O)O)CC[C@]1(C)[C@@H](C)CC[C@@]2(C)C(CO)=CCC[C@@H]12 |
| 62.5 (≈ 193 µM) | 125 (≈ 385 µM) | 125 (≈ 385 µM) | 93.7 (≈ 289 µM) | inactive | C[C@H]1CC[C@H]2C(C)(C)[C@H](O)CC[C@]2(C)[C@@]12CC[C@@](C)(CCO)O2 |
| 62.5 (≈ 185 µM) | 125 (≈ 369 µM) | 62.5 (≈ 185 µM) | 125 (≈ 369 µM) | inactive | C[C@H]1CC[C@H]2C(C)(C)[C@H](O)CC[C@]2(C)[C@@]12CC[C@](C)(CC(=O)O)O2 |
| 93.8 (≈ 293 µM) | 125 (≈ 390 µM) | 125 (≈ 390 µM) | 62.5 (≈ 195 µM) | inactive | C/C(=C\C(=O)O)CC[C@@]1(C)[C@H](C)CC[C@@]2(C)C(CO)=CCC[C@H]12 (relative stereo) |
|  |  |  |  | inactive | C[C@@H]1CC[C@@]2(C)[C@H](CC[C@@H]3O[C@@]32C)[C@@]1(C)CCC1=CC(=O)OC1 |
| 62.5 (≈ 195 µM) | 250 (≈ 780 µM) | 125 (≈ 390 µM) | 125 (≈ 390 µM) | inactive | C[C@H]1CC[C@H]2C(C)(C)CCC[C@]2(C)[C@@]1(O)CCC1=CC(=O)OC1 |
| 62.5 (≈ 196 µM) | 125 (≈ 393 µM) | 62.5 (≈ 196 µM) | 93.7 (≈ 294 µM) | inactive | C[C@H]1CC=C2[C@@H](CC[C@@H](O)C2(C)C)[C@]1(C)CCC1=CC(=O)OC1 |
| 46.9 (≈ 145 µM) | 125 (≈ 388 µM) | 125 (≈ 388 µM) | 62.5 (≈ 194 µM) | inactive | C[C@H]1CC[C@H]2C(C)(C)CCC[C@]2(C)[C@@]12CC[C@](C)(CC(=O)O)O2 |
| 62.5 (≈ 195 µM) | > 250 | 62.5 (≈ 195 µM) | 62.5 (≈ 195 µM) | inactive | C/C(=C\C(=O)O)CC[C@]1(C)[C@@H](C)CC[C@]2(C)[C@H]1CC[C@H]1O[C@]12C |
| 93.8 (≈ 308 µM) | 15.6 (≈ 51.2 µM) | 31.3 (≈ 103 µM) | 15.6 (≈ 51.2 µM) | inactive | CC1=CCC[C@H]2[C@](C)(CC/C(C)=C/C(=O)O)[C@@H](C)CC[C@@]12C |

| SMILES | MIC [1] [µg/mL] | MIC [2] [µg/mL] | MIC [3] [µg/mL] | MIC [4] [µg/mL] | Activity [5] |
| --- | --- | --- | --- | --- | --- |
| O=C(O)c1cn(C2CC2)c2cc(N3CCNCC3)c(F)cc2c1=O [CIPROFLOXACIN] | 0.078 (≈ 0.235 µM) | 0.156 (≈ 0.471 µM) | 0.156 (≈ 0.471 µM) | 0.156 (≈ 0.471 µM) |  |
